Screening data (PubChem BioAssay)
Compounds with a hit are over-represented: about 2.5% of the library has one in this group of screens.
NR2E3 ag-1 = NR2E3 agonists in two-hybrid cells, primary screen, cell-based, luminescence, CHO-S, Gal4-NCOR/VP16-NR2E3; 360,000 compounds, 0.35% hits; inhibition of corepressor binding, % at 3.98 µM; luciferase; Photoreceptor-specific nuclear receptor (Homo sapiens), Q9Y5X4; AID 602229, 2012;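 active = inhibition above the mean of all tested compounds plus 3 SD, cut at about 70% in these data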;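 also: 0% = DMSO with NR2E3 transfected cells and 100% = cells lacking NR2E3 construct; higher means lower luciferase signal from less NR2E3 corepressor binding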
Target sequence (Q9Y5X4 whole entry, looked up, the tested form may be a part): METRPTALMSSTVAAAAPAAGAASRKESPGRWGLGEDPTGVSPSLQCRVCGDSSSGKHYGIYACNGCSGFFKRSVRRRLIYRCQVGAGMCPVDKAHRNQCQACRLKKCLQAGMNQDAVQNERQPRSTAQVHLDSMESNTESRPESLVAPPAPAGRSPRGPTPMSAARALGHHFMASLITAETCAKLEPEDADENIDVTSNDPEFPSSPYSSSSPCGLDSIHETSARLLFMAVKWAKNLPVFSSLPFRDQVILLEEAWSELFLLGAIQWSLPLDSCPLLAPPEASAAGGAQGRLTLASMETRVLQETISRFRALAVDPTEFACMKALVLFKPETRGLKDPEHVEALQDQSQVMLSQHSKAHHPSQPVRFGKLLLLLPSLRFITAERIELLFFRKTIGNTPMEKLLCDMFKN
MsrA inhibitor = bovine MsrA enzyme inhibitors, primary screen, biochemical, absorbance, HTS. Methionine sulfoxide reductase A (Bos taurus). purified bovine MsrA, absorbance read-out. inhibition, % at 15.5 µM. 360,000 compounds, 0.75% hits. AID 651718, 2012;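 also: 0% = vehicle wells with enzyme and 100% = reference inhibitor wells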
NR2E3 ag-2 = inhibitors of NR2E3-RetCOR corepressor binding, primary screen, NR2E3 agonist project, biochemical, TR-FRET, GST-NR2E3, biotin-RetCOR. AID 2300, 2010. 1536-well. 320,000 compounds, 0.12% hits. inhibition of corepressor binding, % at 4.78 µM;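 active = percent inhibition above the cutoff of mean plus 3 SD of all tested compounds, set per screening campaign, cut at about 20% in these data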;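 also: 0% = DMSO wells and 100% = biotin wells as full block of FRET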
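Test system: GST-NR2E3 and biotin-RetCOR proteins | Quantity: 1.35 nM GST-tagged NR2E3 final | Medium: Tris pH 7.5 | Also added: 7 nM biotin-RetCOR | Dosing: Compound at 4.8 µM, single dose | Timing: 5 h at 4 °C | Detection: Time-resolved FRET | Read-out basis: Percent inhibition | Benchmarks: Biotin wells as high control, 0.6% DMSO wells as low control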
GalR3 antagonist = GalR3 antagonists in HEK293 cells, primary screen, cell-based, fluorescence readout; Galanin receptor type 3 (Homo sapiens), O60755; 360,000 compounds, 0.44% hits; inhibition, % at 3 µM; HEK293 GalR3-CNG cAMP membrane potential fluorescence; galR3 body fused to GalR1 C-terminus;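 active = inhibition above the screen-wide average plus 3 SD, cut at about 13% in these data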;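 also: forskolin and galanin both at EC90 stimulate the cells; cAMP rise reported by CNG channel membrane potential dye signal; 0% = forskolin plus galanin with DMSO and 100% = forskolin alone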
Target sequence (O60755 1-299 limits assumed): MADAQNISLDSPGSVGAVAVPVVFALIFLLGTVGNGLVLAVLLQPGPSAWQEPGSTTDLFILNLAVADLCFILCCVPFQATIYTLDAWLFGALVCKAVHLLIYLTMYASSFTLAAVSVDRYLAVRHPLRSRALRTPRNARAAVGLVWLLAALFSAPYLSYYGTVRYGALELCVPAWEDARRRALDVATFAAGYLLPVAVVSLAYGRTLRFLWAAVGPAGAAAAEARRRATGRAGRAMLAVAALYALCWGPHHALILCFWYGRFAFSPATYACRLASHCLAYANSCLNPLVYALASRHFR
NadD inh = inhibitors of S. aureus NadD, primary screen, biochemical, colorimetric, uHTS | purified NadD enzyme, colorimetric absorbance read-out | 360,000 compounds, 0.78% hits | AID 602399, 2012 | inhibition, % at 20 µM; in the data active = inhibition above about 26%
bovine MsrA act = bovine MsrA enzyme activators, primary screen, biochemical, absorbance, HTS | Methionine sulfoxide reductase A (Bos taurus) | purified bovine MsrA, absorbance read-out | activation, % at 10.6 µM | 360,000 compounds, 0.3% hits; in the data active = activation above about 7.5%;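 also: 0% = vehicle and 100% = reference activator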
MsrA inh confirm = bovine MsrA inhibitors, retest, confirmation, biochemical, absorbance, HTS | shares compounds with MsrA inhibitor | purified bovine MsrA, absorbance read-out | inhibition, % at 15.5 µM | 2,300 compounds, 41% hits;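 also: coupled to thioredoxin reductase with NADPH and selenocystamine and DMSO as substrate; 0% = vehicle only and 100% = full effect of reference inhibitor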
An asterisk follows results filed as active; . = no result given. Rule as the data show it, unless noted: active = inhibition above about 4.5%; inactive = the rest.

SMILES | NR2E3 ag-1 | MsrA inhibitor | NR2E3 ag-2 | GalR3 antagonist | NadD inh | bovine MsrA act | MsrA inh confirm
CCN(CC)c1ccc(-c2nc3cnccc3n2C)cc1 | -80.1 | 5.4* | 0.6 | -4.0 | -6.8 | -6.2 | 3.2
CCOC(=O)/C(=C/c1c[nH]c2ccccc12)NC(C)=O | -27.1 | 5.0* | -0.1 | -3.7 | -5.0 | 0.4 | 3.4
c1ccc(-n2nnnc2-n2nnc3ccccc32)cc1 | 6.0 | 23.0* | 0.8 | -5.7 | 7.0 | -3.9 | 21.6*
CCn1c(C)c(C(C)=O)c(N2CCN(C(c3ccccc3)c3ccccc3)CC2)nc1=S | -6.6 | -1.9 | -0.8 | 3.6 | 4.1 | -4.9 | .
CCOC(=O)/C(C#N)=C1/C=CN(c2ccccc2)C=N1 | -46.6 | 5.6* | 1.3 | -5.6 | 4.9 | -7.5 | 6.0*
CCCc1cc(=O)oc2cc(C)cc(OCC(=O)N[C@@H](CSCc3ccccc3)C(=O)O)c12 | 13.1 | 1.2 | 5.3 | -5.2 | 5.4 | -0.9 | .
CCOC(=O)C1CCN(S(=O)(=O)c2ccc(C)c(C)c2)CC1 | -10.5 | -0.1 | -0.4 | 0.4 | 0.5 | 5.8 | .
O=C(Nc1c(-c2cccs2)nc2ccccn12)c1ccc2ccccc2c1 | . | . | -0.3 | . | . | . | .
CC1=Nc2ccccc2/C1=C/c1sc(=S)n(-c2cccc(C(=O)O)c2)c1O | -8.2 | 2.0 | . | -2.8 | 12.3 | -14.4 | .
Cc1oc(-c2ccc(Cl)cc2)nc1CS(=O)CC(=O)NCc1ccco1 (stereo not given) | -3.9 | 0.7 | 3.4 | -7.8 | 2.2 | -1.0 | .
Cc1ccc(C)c(S(=O)(=O)N/N=C/c2ccc(N(C)C)cc2)c1 | -21.9 | 5.4* | 4.5 | -2.3 | 0.4 | -1.0 | 1.9
CCOC(=O)/C(C#N)=C1\C=CN(C)C(C)=N1 | 22.4 | 6.0* | -0.8 | -2.4 | -4.5 | -13.1 | 4.1
COc1ccc(/C=N/n2cncn2)cc1COc1ccc(NC(C)=O)cc1 | -16.4 | 0.3 | -3.8 | -3.4 | -5.1 | -1.9 | .
O=c1c2cc(C(F)(F)F)ccc2sn1-c1ccccc1 | -10.0 | -0.7 | . | -8.6 | 4.1 | 7.0 | .
C/C(=N\N=C(/N)SC1CC(=O)N(c2ccccc2)C1=O)c1cccs1 (stereo not given) | -12.7 | 5.1* | 1.0 | -7.4 | 5.2 | -7.4 | 2.2
CCCC(=O)NCCc1cc2cc(C)c(C)cc2[nH]c1=O | 9.4 | 1.0 | . | 3.5 | 0.8 | -6.8 | .
Cc1ccc(-c2csc3nc(C)n(-n4c(C)ccc4C)c(=O)c23)o1 | -20.2 | 15.3* | -1.4 | -6.4 | 0.8 | -3.4 | 12.0*
COc1ccc(C2=NS(=O)(=O)N(C)C(C(=O)N3CCCCC3C)=C2)cc1 (stereo not given) | 21.3 | 5.9* | 4.5 | . | -6.8 | -5.8 | 2.9
COc1ccc(/C=C/C(=O)c2ccc[nH]2)cc1OC | -31.4 | 5.4* | -2.1 | -4.6 | 0.8 | -11.2 | 4.3
N#Cc1ccccc1OCC(=O)NNC(=O)CCNC(=O)c1ccccc1 | 3.9 | -0.7 | . | -3.4 | -1.8 | -10.2 | .
O=c1c(C=NCCN2CCNCC2)c(-c2ccccc2)[nH]n1-c1ccc([N+](=O)[O-])cc1 | . | . | -2.1 | . | . | . | .
CCCc1nc(SCc2ccccn2)c2c(=O)n(C)c(=O)n(C)c2n1 | -53.3 | 10.9* | 1.3 | . | -6.3 | -2.8 | 9.2*
Cc1cccc(OCCC(=O)Nc2ccc(F)c(Cl)c2)c1 | 20.7 | -0.1 | 2.4 | -4.0 | -3.0 | -11.6 | .
CNC(=O)C[C@H]1C(=O)N(c2ccc(Br)cc2)C[C@@H]1CSC | -46.2 | 5.6* | . | 1.4 | -2.1 | -0.6 | 2.9
Cc1nc(/C=[N+](\[O-])C(C)(C)/C=N/O)n(O)c1C | -6.8 | 6.7* | -2.3 | 1.3 | 2.1 | -5.8 | 4.6*
SMILES | NR2E3 ag-1 | MsrA inhibitor | NR2E3 ag-2 | GalR3 antagonist | NadD inh | bovine MsrA act | MsrA inh confirm
CCOC(=O)/C(C#N)=C1/C=CN(Cc2ccccc2)C=N1 | -2.6 | 7.4* | 1.3 | -4.3 | 11.6 | -5.3 | 5.7*
COc1ccc2cc(C(=O)N/N=C/c3cc(OC)c(OC)c(OC)c3)[nH]c2c1 | -33.8 | 5.8* | -1.5 | -1.8 | 2.0 | -7.5 | 6.4*
CCN(CC)S(=O)(=O)c1cccc(NC(=O)CSc2nc3ccccc3[nH]2)c1 | 9.9 | 1.9 | 7.6 | -8.6 | 0.6 | -0.3 | .
CC1(C)CC(c2nc(-c3ccc([N+](=O)[O-])cc3)cs2)CCO1 (stereo not given) | -5.4 | 4.8* | 6.5 | -1.7 | -5.6 | -4.3 | 1.9
CCN(CC)S(=O)(=O)c1ccc2c(c1)c(=O)c(C(=O)NCCCN(C)c1ccccc1)cn2C | -12.6 | 0.0 | -0.7 | -1.3 | 1.3 | -0.1 | .
O=C(CCC1CCCN(Cc2ccc3c(c2)OCCO3)C1)NCc1ccccc1F (stereo not given) | -7.9 | -0.6 | -3.4 | -5.3 | -4.2 | -2.6 | .
Cc1cc[n+](-c2[nH]c(=O)sc2/C=N/N=C(\[O-])c2ccccc2)cc1 | -31.4 | 5.0* | -1.4 | -0.3 | -4.6 | -5.7 | 4.0
CCCS(=O)(=O)Nc1c(OC)ccc2c1c(C(=O)OCC)c(C)n2C | 5.2 | 0.4 | 1.2 | -4.1 | 7.2 | -0.6 | .
CCN1C(C(=O)Nc2cc(C)on2)=C(O)c2ccccc2S1(=O)=O | -9.5 | 5.1* | 1.5 | -8.5 | -6.3 | -5.5 | 2.1
Cn1c(=O)c2c(nc(N/N=C/c3ccco3)n2C)n(C)c1=O | -26.3 | 6.2* | -6.5 | -3.8 | -0.6 | 1.5 | 6.8*
CCc1cc(C(=O)O)c(NC(=O)/C=C/c2ccc(OC)c(OC)c2)s1 | -36.3 | 5.6* | -0.4 | -0.3 | -1.9 | -6.0 | 4.9*
COCCCNC(=O)CSc1nc2c(sc(=S)n2-c2cc(Cl)ccc2OC)c(=O)[nH]1 | -2.6 | 5.8* | 1.8 | -12.5 | 1.7 | -14.2 | 4.3
Cc1cccc(CS(=O)(=O)c2ncc(Cl)c(C(=O)Nc3nnc(C(C)C)s3)n2)c1 | 36.5 | . | 1.8 | . | 7.9 | -8.6 | .
CCCOc1ccc(Cl)cc1CN1CCOCC1 | -33.8 | -0.7 | 2.4 | 3.1 | -7.6 | -4.4 | .
Cn1cccc1CC(=O)N/N=C/c1cccc2ccccc12 | -20.1 | 2.3 | -2.2 | -5.3 | 2.5 | -8.6 | .
CCOc1cc(/C=N/Nc2ncnc(Cl)c2N)ccc1O | -53.8 | 4.9* | -6.9 | 0.3 | 1.4 | -7.0 | 6.0*
CCOC(=O)N1CCN(C(=O)c2ccc3nc4ccsc4c(=O)n3c2)CC1 | -37.8 | 5.1* | -1.3 | 0.1 | -3.8 | -3.4 | 2.3
